Results reported in ChEMBL document CHEMBL1817571, “Design and synthesis of new prostaglandin D₂ receptor antagonists” (Bioorg Med Chem, 2011).

Columns and labels:
[1] = biological target: Prostacyclin receptor (Homo sapiens, UniProt P43119); experiment: Displacement of [3H]Iloprost from human prostanoid IP receptor expressed in CHO cells after 30 mins by liquid scintillation counting
[2] = biological target: T1, Prostaglandin E2 receptor EP1 subtype (Mus musculus, UniProt P35375); experiment: Displacement of [3H]PGE2 from mouse prostaglandin EP1 receptor expressed in CHO cells after 20 mins by liquid scintillation counting
T1 sequence (P35375 whole entry): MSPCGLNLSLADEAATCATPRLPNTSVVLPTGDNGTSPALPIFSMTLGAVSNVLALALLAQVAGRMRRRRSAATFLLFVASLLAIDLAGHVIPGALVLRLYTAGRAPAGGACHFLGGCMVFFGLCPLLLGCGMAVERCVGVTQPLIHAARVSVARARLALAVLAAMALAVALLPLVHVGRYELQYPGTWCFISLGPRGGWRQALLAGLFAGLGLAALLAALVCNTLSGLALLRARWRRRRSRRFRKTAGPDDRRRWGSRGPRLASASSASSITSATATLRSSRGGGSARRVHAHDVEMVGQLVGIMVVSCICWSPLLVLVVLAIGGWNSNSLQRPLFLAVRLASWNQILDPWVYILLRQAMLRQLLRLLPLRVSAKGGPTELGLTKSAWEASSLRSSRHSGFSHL

[3] = biological target: T2, Prostaglandin D2 receptor (Mus musculus, UniProt P70263); experiment: Displacement of [3H]PGD2 from mouse prostanoid DP receptor expressed in CHO cells after 20 mins by liquid scintillation counting
T2 sequence (P70263 whole entry): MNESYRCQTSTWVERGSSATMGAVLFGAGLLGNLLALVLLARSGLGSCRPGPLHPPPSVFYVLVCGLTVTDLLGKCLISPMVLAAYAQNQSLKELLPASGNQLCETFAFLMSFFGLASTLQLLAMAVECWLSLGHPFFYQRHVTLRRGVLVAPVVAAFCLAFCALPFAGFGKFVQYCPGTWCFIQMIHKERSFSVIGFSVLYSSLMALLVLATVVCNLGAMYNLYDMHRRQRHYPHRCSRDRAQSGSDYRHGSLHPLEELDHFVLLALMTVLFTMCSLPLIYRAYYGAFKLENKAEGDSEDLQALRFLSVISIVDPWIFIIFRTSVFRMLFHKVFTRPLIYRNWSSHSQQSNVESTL

[4] = biological target: Prostaglandin E2 receptor EP4 subtype (Mus musculus, UniProt P32240); experiment: Displacement of [3H]PGE2 from mouse prostaglandin EP4 receptor expressed in CHO cells after 60 mins by liquid scintillation counting; format: cell-based
Prostaglandin E2 receptor EP4 subtype, sequence (P32240 whole entry): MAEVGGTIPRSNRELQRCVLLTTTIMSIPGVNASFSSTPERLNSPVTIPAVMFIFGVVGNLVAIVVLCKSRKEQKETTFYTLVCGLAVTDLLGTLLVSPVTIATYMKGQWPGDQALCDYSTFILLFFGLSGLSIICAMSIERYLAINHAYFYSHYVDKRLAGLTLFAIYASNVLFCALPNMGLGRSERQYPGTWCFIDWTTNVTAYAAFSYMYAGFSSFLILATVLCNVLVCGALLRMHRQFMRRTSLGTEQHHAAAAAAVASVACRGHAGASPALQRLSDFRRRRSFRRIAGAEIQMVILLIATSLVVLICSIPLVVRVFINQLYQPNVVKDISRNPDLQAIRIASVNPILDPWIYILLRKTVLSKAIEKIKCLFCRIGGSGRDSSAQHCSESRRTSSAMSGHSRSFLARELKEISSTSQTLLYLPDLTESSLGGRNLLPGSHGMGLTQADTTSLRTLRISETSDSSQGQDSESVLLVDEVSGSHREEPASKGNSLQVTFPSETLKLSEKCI
Summary of the method: (§1)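 Membranes came from CHO cells stably expressing mEP1, EP2, EP3 or EP4. They were incubated with 2.5 nM [3H]PGE2 and graded test concentrations in 10 mM KH2PO4–KOH (1 mM EDTA, 10 mM MgCl2, 100 mM NaCl, pH 6.0) at room temperature, 20 min for EP1 and 60 min for EP2–4. Reactions were filtered on GF/B, washed with ice-cold buffer, and counted by scintillation. IC50 came by regression, with Ki via Cheng–Prusoff.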

[5] = Cmax in rat at 10 mg/kg, po; format: ADME, organism-based; design: dose 10 mg/kg, route oral; details: in vivo
Summary of the method: (§2)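 Fasted male rats (n = 3) received 1 mg/kg iv or 10 mg/kg po. Jugular vein blood was drawn with a heparinized syringe at pre-dose and 2 (iv only), 5, 15 and 30 min, and 1, 2, 4, 6 and 8 h. Plasma was obtained by centrifugation at 4 °C and stored at −80 °C. AUC, Cmax, T1/2, Vss and CL came from the plasma concentration–time course. BA was derived from dose-normalized AUCpo/AUCiv.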

[6] = Half life in rat at 10 mg/kg, po; format: ADME, organism-based; design: dose 10 mg/kg, route oral; details: in vivo
Summary of the method: as §2

[7] = Volume of distribution at steady state in rat at 1 mg/kg, iv; format: ADME, organism-based; design: dose 1 mg/kg, route intravenous; details: in vivo, read-out: Vdss
Summary of the method: as §2

[8] = Total clearance in rat at 1 mg/kg, iv; format: ADME, organism-based; design: dose 1 mg/kg, route intravenous; details: in vivo
Summary of the method: as §2

[9] = Half life in rat at 1 mg/kg, iv; format: ADME, organism-based; design: dose 1 mg/kg, route intravenous; details: in vivo
Summary of the method: as §2

[10] = AUC (infinity) in rat at 10 mg/kg, po; format: ADME, organism-based; design: time infinity, dose 10 mg/kg, route oral; details: plasma
Summary of the method: as §2

[11] = biological target: T2, Prostaglandin D2 receptor; experiment: Antagonist activity at mouse prostanoid DP receptor expressed in CHO cells assessed as inhibition of PGD2-induced intracellular cAMP production; format: functional, cell-based
Summary of the method: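 CHO-mDP cells were seeded at 1×10^5 cells/well and grown 2 days. They were preincubated about 10 min at 37 °C in MEM with 2 µM diclofenac, then about 10 min in MEM with 0.1% BSA, 1 mM IBMX and 2 µM diclofenac. Test compounds at various concentrations plus 10 nM PGD2 were then added for 10 min at 37 °C. Reactions were stopped with 10% TCA, extracted with tri-n-octylamine/chloroform, and cAMP was measured by EIA.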

[12] = biological target: T3, Prostaglandin E2 receptor EP3 subtype (Mus musculus, UniProt P30557); experiment: Displacement of [3H]PGE2 from mouse prostaglandin EP3alpha receptor expressed in CHO cells after 60 mins by liquid scintillation counting; format: cell-based
T3 sequence (P30557 whole entry): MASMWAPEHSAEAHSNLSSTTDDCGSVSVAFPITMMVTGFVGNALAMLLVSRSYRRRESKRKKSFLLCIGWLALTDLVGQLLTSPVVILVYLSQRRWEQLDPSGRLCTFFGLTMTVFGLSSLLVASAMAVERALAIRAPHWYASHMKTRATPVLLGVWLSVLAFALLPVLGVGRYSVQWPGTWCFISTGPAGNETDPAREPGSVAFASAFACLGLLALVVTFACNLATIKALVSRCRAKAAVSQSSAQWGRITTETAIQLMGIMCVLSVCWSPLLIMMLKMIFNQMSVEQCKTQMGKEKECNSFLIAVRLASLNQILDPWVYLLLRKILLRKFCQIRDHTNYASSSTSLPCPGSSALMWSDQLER
Summary of the method: as §1

[13] = AUC (infinity) in rat at 1 mg/kg, iv; format: ADME, organism-based; design: time infinity, dose 1 mg/kg, route intravenous; details: plasma
Summary of the method: as §2

[14] = biological target: Prostaglandin E2 receptor EP2 subtype (Mus musculus, UniProt Q62053); experiment: Displacement of [3H]PGE2 from mouse prostaglandin EP2 receptor expressed in CHO cells after 60 mins by liquid scintillation counting; format: cell-based
Prostaglandin E2 receptor EP2 subtype, sequence (Q62053 whole entry): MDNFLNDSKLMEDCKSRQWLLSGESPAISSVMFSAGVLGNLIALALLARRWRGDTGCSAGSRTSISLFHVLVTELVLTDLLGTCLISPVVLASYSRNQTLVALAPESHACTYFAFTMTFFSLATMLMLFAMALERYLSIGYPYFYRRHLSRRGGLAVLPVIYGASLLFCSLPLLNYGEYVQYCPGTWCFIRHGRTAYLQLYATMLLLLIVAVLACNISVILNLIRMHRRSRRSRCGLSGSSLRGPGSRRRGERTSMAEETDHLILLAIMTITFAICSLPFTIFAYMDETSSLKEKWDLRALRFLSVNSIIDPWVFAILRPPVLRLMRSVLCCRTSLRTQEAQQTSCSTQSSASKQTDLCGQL
Summary of the method: as §1

[15] = Oral bioavailability in rat at 10 mg/kg; format: ADME, organism-based; details: in vivo
Summary of the method: as §2

[16] = biological target: Prostaglandin F2-alpha receptor (Mus musculus, UniProt P43117); experiment: Displacement of [3H]PGF2alpha from mouse prostanoid FP receptor expressed in CHO cells after 60 mins by liquid scintillation counting; format: cell-based
Prostaglandin F2-alpha receptor, sequence (P43117 whole entry): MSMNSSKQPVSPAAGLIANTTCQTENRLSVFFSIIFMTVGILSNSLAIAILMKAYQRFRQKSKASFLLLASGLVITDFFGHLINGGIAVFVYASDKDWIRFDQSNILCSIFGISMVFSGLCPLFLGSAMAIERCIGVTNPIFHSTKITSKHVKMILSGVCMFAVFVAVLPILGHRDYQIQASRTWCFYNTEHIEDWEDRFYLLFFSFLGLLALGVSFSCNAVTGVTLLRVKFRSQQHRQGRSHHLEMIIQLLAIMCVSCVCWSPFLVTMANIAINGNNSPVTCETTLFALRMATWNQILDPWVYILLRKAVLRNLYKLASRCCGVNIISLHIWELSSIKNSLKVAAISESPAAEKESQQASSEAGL
Summary of the method: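 CHO-mFP membranes were incubated with 2.5 nM [3H]PGF2α and varied test concentrations in 10 mM KH2PO4–KOH, 1 mM EDTA, 10 mM MgCl2, 100 mM NaCl, pH 6.0, for 60 min at room temperature. Samples were then filtered on GF/B, washed with ice-cold phosphate/NaCl buffer, and counted by scintillation. IC50 came from the regression curve, and Ki = IC50/(1+[L]/Kd).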

[17] = biological target: T4, Thromboxane A2 receptor (Homo sapiens, UniProt P21731); experiment: Displacement of [3H]-SQ29548 from human prostanoid TP receptor expressed in CHO cells after 30 mins by liquid scintillation counting
T4 sequence (P21731 whole entry): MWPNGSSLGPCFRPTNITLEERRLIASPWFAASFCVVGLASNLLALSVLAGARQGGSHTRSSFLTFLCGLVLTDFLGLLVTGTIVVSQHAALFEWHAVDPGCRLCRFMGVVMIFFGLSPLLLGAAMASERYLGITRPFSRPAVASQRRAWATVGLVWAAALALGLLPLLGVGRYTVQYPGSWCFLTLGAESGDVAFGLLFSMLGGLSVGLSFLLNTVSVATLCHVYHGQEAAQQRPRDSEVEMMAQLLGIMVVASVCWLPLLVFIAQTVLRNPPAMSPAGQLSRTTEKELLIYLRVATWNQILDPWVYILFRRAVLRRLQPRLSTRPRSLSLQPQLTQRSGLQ

Prostacyclin receptor, sequence (P43119 whole entry): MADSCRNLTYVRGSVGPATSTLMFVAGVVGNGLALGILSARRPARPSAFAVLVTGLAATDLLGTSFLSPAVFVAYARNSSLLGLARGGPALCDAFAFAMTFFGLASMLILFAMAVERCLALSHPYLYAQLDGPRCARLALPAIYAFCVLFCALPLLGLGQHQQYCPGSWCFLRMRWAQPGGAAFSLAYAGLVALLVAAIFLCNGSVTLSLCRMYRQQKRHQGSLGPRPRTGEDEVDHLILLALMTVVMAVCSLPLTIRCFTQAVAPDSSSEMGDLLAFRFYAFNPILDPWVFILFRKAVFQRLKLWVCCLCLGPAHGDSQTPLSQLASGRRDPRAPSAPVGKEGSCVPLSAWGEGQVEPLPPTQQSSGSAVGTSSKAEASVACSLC

## CN1C[C@@H](COc2ccc(C(=O)Nc3cccc(CC(=O)O)c3)cc2)Oc2ccccc21
[1]
  Ki: 6400 nM
[2]
  Ki: 2100 nM
[3]
  Ki: 310 nM
[4]
  Ki: > 10000 nM
[5]
  Cmax: 4900 ng/mL
[6]
  half-life: 1.8 h
[7]
  Vd: 0.22 L/kg
[8]
  clearance: 25 mL/min/kg
[9]
  half-life: 0.27 h
[10]
  AUC(0-inf): 8000 ng·h/mL
[11]
  IC50: 220 nM
[12]
  Ki: > 10000 nM
[13]
  AUC(0-inf): 670 ng·h/mL
[14]
  Ki: 520 nM
[15]
  bioavailability: 119%

## CN1C[C@@H](COc2ccc(S(=O)(=O)Nc3cccc(CC(=O)O)c3)cc2)Oc2ccccc21
[1]
  Ki: 4600 nM
[2]
  Ki: 2700 nM
[3]
  Ki: 430 nM
[4]
  Ki: 140 nM
[12]
  Ki: 210 nM
[14]
  Ki: 2300 nM

## CN1C[C@@H](COc2ccc(NC(=O)c3cccc(CC(=O)O)c3)cc2)Oc2ccccc21
[1]
  Ki: > 10000 nM
[2]
  Ki: > 10000 nM
[3]
  Ki: 5300 nM
[4]
  Ki: > 10000 nM
[12]
  Ki: > 10000 nM
[14]
  Ki: 3500 nM

## CN1C[C@@H](COc2ccc(C(=O)N(C)c3cccc(CC(=O)O)c3)cc2)Oc2ccccc21
[1]
  Ki: > 10000 nM
[2]
  Ki: > 10000 nM
[3]
  Ki: 760 nM
[4]
  Ki: > 10000 nM
[12]
  Ki: 1700 nM
[14]
  Ki: 5300 nM

## CCN(C(=O)c1ccc(OC[C@@H]2CN(C)c3ccccc3O2)cc1)c1cccc(CC(=O)O)c1
[1]
  Ki: 2900 nM
[2]
  Ki: 1300 nM
[3]
  Ki: 770 nM
[4]
  Ki: > 10000 nM
[12]
  Ki: 700 nM
[14]
  Ki: > 10000 nM

## Cc1cc(OC[C@@H]2CN(C)c3ccccc3O2)ccc1C(=O)Nc1cccc(CC(=O)O)c1
[1]
  Ki: 3600 nM
[2]
  Ki: > 10000 nM
[3]
  Ki: 18 nM
[4]
  Ki: > 10000 nM
[16]
  Ki: > 10000 nM
[11]
  IC50: 3.3 nM
[17]
  Ki: > 10000 nM
[12]
  Ki: > 10000 nM

## CN1C[C@@H](COc2ccc(C(=O)Nc3cccc(CC(=O)O)c3)c(Cl)c2)Oc2ccccc21
[3]
  Ki: 16 nM
[11]
  IC50: 20 nM

## Cc1cc(OC[C@@H]2CN(C)c3ccccc3O2)ccc1C(=O)Nc1cccc(CC(=O)O)c1C
[3]
  Ki: 59 nM
[11]
  IC50: 28 nM

## Cc1cc(CC(=O)O)cc(NC(=O)c2ccc(OC[C@@H]3CN(C)c4ccccc4O3)cc2C)c1
[1]
  Ki: 3500 nM
[2]
  Ki: > 10000 nM
[3]
  Ki: 8.4 nM
[4]
  Ki: 670 nM
[16]
  Ki: > 10000 nM
[11]
  IC50: 3.4 nM
[17]
  Ki: > 10000 nM
[12]
  Ki: > 10000 nM
[14]
  Ki: 62 nM

## Cc1ccc(NC(=O)c2ccc(OC[C@@H]3CN(C)c4ccccc4O3)cc2C)cc1CC(=O)O
[3]
  Ki: 11 nM
[11]
  IC50: 6.1 nM

## Cc1cc(OC[C@@H]2CN(C)c3ccccc3O2)ccc1C(=O)Nc1cc(CC(=O)O)ccc1Cl
[3]
  Ki: 7.7 nM
